# Screening data deposited in PubChem by The Scripps Research Institute Molecular Screening Center.
# Most compounds without a hit are left out; they make up all but 1.8% or so of the library.
# M5 PAM = positive allosteric modulators of human muscarinic M5 receptor; P08912; CHO-K1 hM5, Fluo-8 calcium, ACh EC20 PAM; 0% = ACh EC20, 100% = ACh EC100; activation, % at 3 µM; 360,000 compounds, 0.3% hits;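 active = activation above the run cutoff, the mean activation of all test compounds plus 3 SD, cut at about 18% in these data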
# Target sequence (P08912 whole entry, looked up): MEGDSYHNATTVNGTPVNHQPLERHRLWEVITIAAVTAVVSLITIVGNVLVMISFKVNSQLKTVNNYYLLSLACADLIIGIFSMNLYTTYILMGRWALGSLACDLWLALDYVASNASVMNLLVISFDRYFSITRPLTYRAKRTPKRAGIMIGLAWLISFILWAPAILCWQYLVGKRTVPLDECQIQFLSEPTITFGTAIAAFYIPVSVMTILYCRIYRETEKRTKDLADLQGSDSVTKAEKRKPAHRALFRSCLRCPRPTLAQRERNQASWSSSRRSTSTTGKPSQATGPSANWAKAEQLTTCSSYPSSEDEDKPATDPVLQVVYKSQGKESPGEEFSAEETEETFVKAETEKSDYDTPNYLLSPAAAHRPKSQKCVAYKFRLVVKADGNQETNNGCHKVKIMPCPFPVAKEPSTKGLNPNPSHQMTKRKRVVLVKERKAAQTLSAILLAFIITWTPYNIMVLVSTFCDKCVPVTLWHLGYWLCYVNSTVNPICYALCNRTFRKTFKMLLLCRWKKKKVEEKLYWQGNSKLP
#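 System: CHO-K1 cell line with stable human muscarinic M5 receptor expression | Also added: EC20 acetylcholine as agonist stimulus | Compound: One concentration, 3 µM final (nominal) | Timing: Fluo-8 loading 80 min at 37 °C plus 30 min room temperature | Measured by: Fluo-8 calcium dye fluorescence, kinetic read | Read-out basis: % activation, ACh-normalized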
# M4 antag = blocks acetylcholine activation of human M4 receptor; inhibition, % at 3 µM; CHO-hM4 cells, ACh EC80, Fluo-8 calcium fluorescence; 360,000 compounds, 0.73% hits;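 active = inhibition above its plate's cutoff, the mean inhibition of sample wells plus 3 SD, cut at about 27% in these data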;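 note: 0% = acetylcholine EC80 with DMSO and 100% = DMSO without agonist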
# CHRM4 PAM = positive allosteric modulators of human muscarinic M4 receptor; activation, % at 3 µM; AID 624126; 360,000 compounds, 0.4% hits; P08173; CHO-K1 hM4/Gqi5, Fluo-8 calcium fluorescence, ACh EC20; 0% = ACh EC20, 100% = maximal ACh;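 active = activation above its plate's cutoff, the mean activation of sample wells plus 3 SD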
# CHRM5 agonist = CHRM5 agonism in calcium assay | AID 624037 | CHO-K1 hM5 cells, Fluo-8 calcium fluorescence; 0% DMSO wells, 100% maximal acetylcholine response | activation, % at 3 µM | P08912 | 360,000 compounds, 0.19% hits;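 active = activation above the run's mean over test compounds plus 3 SD, cut at about 23% in these data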;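 note: signal is peak over basal fluorescence ratio across the kinetic read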
# CHRM4 agonist = agonists of human muscarinic M4 receptor (CHRM4) | P08173 | CHO-K1 hM4/Gqi5, Fluo-8 calcium fluorescence; vehicle 0%, full acetylcholine response 100% | activation, % at 3 µM | 360,000 compounds, 0.14% hits;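 active = activation above the run mean over all test wells plus 3 SD, cut at about 32% in these data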;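 note: peak over basal fluorescence ratio per well then scaled between controls; 0% = DMSO wells and 100% = acetylcholine at EC100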
# CHRM5 antagonist = CHRM5 antagonism in calcium assay | P08912 | inhibition, % at 3 µM | AID 624040 | CHO-hM5 cells, Fluo-8 calcium fluorescence, ACh EC80 | 360,000 compounds, 0.59% hits;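 active = inhibition above a per-plate cutoff, the mean of that plate's test compounds plus 3 SD, cut at about 27% in these data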;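 note: 0% = acetylcholine EC80 with DMSO and 100% = DMSO without agonist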
# * = called active by the depositor.
SMILES,M5 PAM,M4 antag,CHRM4 PAM,CHRM5 agonist,CHRM4 agonist,CHRM5 antagonist
O=C(Nc1cccc(NC(=O)c2ccc(-c3ccc(Br)cc3)o2)c1)c1ccccc1,6.6,4.4,23.0,-3.4,0.7,5.8
CCOc1ccccc1NC(=O)COC(=O)CC(NC(N)=O)c1ccc(Cl)cc1 (stereo unspecified),-7.9,-4.2,6.1,-3.1,3.0,17.3
CSCCC(NC(=O)c1ccco1)C(=O)N(C)CC(=O)Nc1c(Cl)cccc1Cl (stereo unspecified),13.1,0.5,15.0,3.6,2.0,-3.2
NS(=O)(=O)c1ccc(CCNC(=O)c2ccc3c(c2)N(Cc2ccccc2)CCS3)cc1,-17.7,12.0,-14.7,-3.6,18.4,31.0*
COc1cccc(-c2nc(CS(=O)(=O)CC(=O)N3CCN(C)CC3)c(C)o2)c1,-22.2,-26.2,0.9,51.8*,2.1,-3.8
CC(C)(C)OC(=O)NCc1ccc(CNC(=O)c2[nH]cnc2C(=O)NCC(=O)OCc2ccccc2)cc1,-35.9,38.0*,-13.9,10.7,30.4,3.6
O=C(c1cccc(Oc2ccc([N+](=O)[O-])cc2Cl)c1)N1CCOCC1,-12.1,3.4,-4.3,-2.5,1.2,26.9*
CC(=O)c1ccc2c(c1)N(CCCN(C)C)c1ccccc1S2,-18.4,33.6*,-17.4,-0.9,1.9,69.5*
CC(C)(C)n1nnnc1C(c1cccs1)N(Cc1cccnc1)Cc1ccco1 (stereo unspecified),-48.4,26.4,-16.7,-16.4,-1.8,70.0*
Nc1ccc2nc(COc3ccccc3)[nH]c2c1,-5.8,4.8,-1.3,-0.1,-0.2,12.4
O=C(NNC(=O)c1ccc(Cl)nc1)c1ccncc1,1.9,-6.7,12.3,3.6,0.4,-4.5
O=C(Nc1c[nH]c(=O)[nH]c1=O)c1cccc(F)c1,-4.5,-1.9,0.0,-2.7,1.2,13.1
CC1(C(=O)NCc2ccc(Cl)cc2)CCN1C(=O)Cc1ccc(Cl)cc1Cl (stereo unspecified),-5.6,-4.4,-0.7,-2.1,0.9,7.4
CCN(CC)CCN1C(=O)C(=O)/C(=C(/O)c2c(C)[nH]c(C(=O)OC)c2C)C1c1ccc(OC)cc1 (stereo unspecified),-2.2,2.6,1.5,-1.2,0.2,2.6
O=C(N[C@@H](Cc1ccccc1)C(=O)NC1CC1)c1ccc(Cl)cc1,0.7,-3.6,-6.0,0.2,0.7,2.1
O=[N+]([O-])c1cc(C(F)(F)F)cc([N+](=O)[O-])c1NCCNC(=S)Nc1ccc(Cl)c(Cl)c1,-24.8,30.7*,-11.4,10.1,14.5,35.5*
Cc1noc(-c2ccccc2)c1NC(=O)Nc1ccc(Cl)cc1,-20.3,36.9*,-58.3,-1.6,10.2,22.9
CCCS(=O)(=O)NC(=O)C1(C)CCN(C(=O)Cc2cccc3ccccc23)C1 (stereo unspecified),1.7,-0.8,-0.2,0.5,-0.2,3.6
O=C(C1CCN(S(=O)(=O)c2ccccc2)CC1)N1CCCCC1,-5.3,-1.2,-2.5,-1.9,1.0,13.2
O=C(C1CCCCC1)N1CCN=C1SCc1cccc([N+](=O)[O-])c1,-2.4,31.6*,-16.8,-8.9,-0.3,0.4
Cc1ccc(C)c(N2CCN(c3ccc4cc(S(=O)(=O)N5CCCCC5)ccc4n3)CC2)c1,18.4*,-19.6,7.6,-2.5,3.0,-22.2
COc1ccc(-n2nnnc2C(c2cccs2)N2CCN(C/C=C/c3ccccc3)CC2)cc1 (stereo unspecified),-22.5,15.4,-14.2,-6.8,0.3,46.9*
CC(C)n1cc(C(=O)c2ccccc2O)cc(C#N)c1=O,7.4,-7.4,13.3,3.7,4.0,-1.1
Cc1cccc(C)c1NS(=O)(=O)c1ccc2c(c1)NC(=O)CO2,19.2*,-7.8,14.2,0.1,1.0,-22.6
O=c1[nH]c(C2CCN(S(=O)(=O)c3cccc(Cl)c3)CC2)nc2c1nnn2Cc1ccccc1,-1.0,96.1*,-18.3,-2.7,0.1,5.7
SMILES,M5 PAM,M4 antag,CHRM4 PAM,CHRM5 agonist,CHRM4 agonist,CHRM5 antagonist
COCCOC(=O)c1c(N)n(CCCN2CCOCC2)c2nc3ccccc3nc12,19.2*,10.2,10.0,3.8,0.8,-6.3
Cc1ccc(O)c(C(=O)c2cnc3c(c2)c(=O)n(C)c(=O)n3C)c1,2.8,-3.0,5.5,0.0,1.6,5.0
C(=C\c1ccccc1)/CN1CCN(C(c2ccccc2)c2nnnn2-c2ccc3c(c2)OCCO3)CC1 (stereo unspecified),-22.5,31.8*,-16.1,-7.6,3.3,75.0*
CCCCn1nnc(NC(=O)CC23CC4CC(CC(C4)C2)C3)n1,2.4,-8.1,15.2*,2.7,0.8,3.3
COC(=O)CCCCCCCCCC[N+]1(C)CCCCC1,-3.3,30.7*,-14.1,-8.9,0.2,3.4
C=CCn1c(SCC(=O)NCc2ccccc2)nnc1C1CCCCC1,24.7*,-15.9,0.4,-2.2,2.3,-5.8
O=C(C1CC=CCC1)N1CCN(S(=O)(=O)c2ccc(F)cc2)CC1 (stereo unspecified),0.6,-5.0,1.7,0.3,0.5,1.0
Cc1onc(-c2c(F)cccc2Cl)c1C(=O)Nc1cc(S(=O)(=O)N2CCCCC2)ccc1O,-39.4,26.8*,-13.5,-1.6,24.2,20.1
CC1(C(=O)NCc2ccccc2)CN(S(C)(=O)=O)CC(=O)N1CCCN1CCOCC1 (stereo unspecified),-1.6,7.3,-3.2,2.1,0.7,-3.8
Cc1cc(NC(=O)Nc2ccccc2F)ccc1Br,-17.7,12.6,-15.7,0.2,13.0,36.8*
COc1ccc(Cl)cc1NC(=O)CN(C)C(=O)c1cc(-c2ccncc2)nc2ccccc12,-25.1,13.4,-13.8,2.8,32.8*,27.4*
CC(Oc1ccccc1)C(=O)NNS(=O)(=O)c1ccc([N+](=O)[O-])cc1 (stereo unspecified),-2.2,3.2,-5.8,1.1,0.3,-4.1
COc1cccc(Nc2nc(C(N)Cc3ccc(Cl)cc3)cs2)n1 (stereo unspecified),0.6,25.9,1.3,49.3*,47.5*,13.4
CCOC(=O)C[C@H]1c2ccc(C(F)(F)F)cc2S(=O)(=O)N1C(C)C,-4.3,3.7,-0.4,-0.7,-0.4,7.1
Cc1noc(C)c1COc1ccccc1C(=O)NCc1ccccc1Cl,-37.6,-7.5,0.5,0.4,6.1,98.9*
O=C(Nc1ccccc1)C1=C(Nc2ccccc2)CSC1,0.5,-1.2,1.7,1.1,1.4,-3.3
Cc1ccc(-c2cc(C(=O)Nc3cnn(C45CC6CC(CC(C6)C4)C5)c3)no2)cc1,4.3,3.1,11.3,1.9,4.2,-2.6
COc1ccc2nc(SCC(=O)Nc3ccc(S(=O)(=O)Nc4nccc(C)n4)cc3)[nH]c2c1,2.1,34.8*,22.9,4.0,1.2,14.5
c1ccc(OCCOCCN2CCN(C(c3ccccc3)c3ccccc3)CC2)cc1,-22.3,86.4*,-43.6,-7.7,1.3,51.9*
